Activity calls are given as the source filed them. The calls are words filed in the database; no cut-off is given here.
Tests used:
[1] = Inhibition of Cyanidioschyzon merolae ABCB1 ATPase activity assessed as inhibition constant by colorimetric analysis
Summary of the method: (§1)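 Purified wild-type CmABCB1 in β-DDM micelles; ATPase activity measured against rhodamine concentration with 5 mM ATP in 50 mM Tris–HCl (pH 7.5 at 37 °C), 150 mM NaCl, 0.05% (w/v) β-DDM, 37 °C, 30 min. Bell-shaped activity curve fitted to a modified Michaelis–Menten equation giving Km (stimulation) and Ki (substrate inhibition); means ± SD, n = 3.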

Cyanidioschyzon merolae [2] = test: Binding affinity to Cyanidioschyzon merolae ABCB1 assessed as Km; summary of the method: as §1
Cyanidioschyzon merolae [3] = test: Potency index, ratio of test compound Ki to Rhodamine 6G Ki for inhibition of Cyanidioschyzon merolae ABCB1 ATPase activity assessed as inhibition constant by colorimetric analysis
Cyanidioschyzon merolae [4] = test: Substrate activity at Cyanidioschyzon merolae ABCB1 4WY/M391W mutant assessed as tryptophan quenching ratio by measuring inner chamber entry by fluorescence based analysis
Summary of the method: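 Purified CmABCB1 4WY/M391W mutant (four of six native Trp removed, Trp introduced at 391), 13 μg/mL in 20 mM Tris–HCl (pH 7.5 at 25 °C), 150 mM NaCl, 0.05% (w/v) β-DDM, titrated with compound (0–1.0 μM) at 25 °C; excitation 290 nm, quenching ratio of emission at 340 nm.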

Cyanidioschyzon merolae [5] = test: Potency index, ratio of test compound Km to Rhodamine 6G Km for binding affinity to Cyanidioschyzon merolae ABCB1 assessed as Km
Saccharomyces cerevisiae [6] = test: Antimicrobial activity against Saccharomyces cerevisiae expressing AD1-8u- cells assessed as growth inhibition at 1 uM incubated for 15 to 17 hrs; format: functional, organism-based; conditions: time 15-17 hrs
Summary of the method: (§2)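 S. cerevisiae AD1-8u cells expressing wild-type CmABCB1, alongside mock-transfected AD1-8u cells, grown in YPD medium with a range of drug concentrations at 30 °C for 15–17 h; growth compared between strains; means ± SD, n = 3.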

Saccharomyces cerevisiae [7] = test: Antimicrobial activity against Saccharomyces cerevisiae expressing AD1-8u- cells assessed as growth inhibition upto 30 uM incubated for 15 to 17 hrs; format: functional, organism-based; conditions: time 15-17 hrs; summary of the method: as §2

Structure (SMILES)	Ki [1] [µM]	Km (Cyanidioschyzon merolae [2]) [µM]	further results
CCCCOC(=O)c1ccccc1C1=c2cc3c4c(c2Oc2c1cc1c5c2CCCN5CCC1)CCC[N+]=4CCC3	43	1.5	
O=C(OCc1ccccc1C(F)(F)F)c1ccccc1C1=c2cc3c(cc2Oc2cc4c(cc21)CCCN4)=NCCC3	1.2	3.9	
O=C(OCc1ccc2ccccc2c1)c1ccccc1C1=c2cc3c(cc2Oc2cc4c(cc21)CCCN4)=NCCC3	9.6	0.77	
CCCCOC(=O)c1ccccc1-c1c2cc(C)/c(=N\CC)cc-2oc2cc(NCC)c(C)cc12	560	4.6	
COc1cccc(OC)c1COC(=O)c1ccccc1C1=c2cc3c(cc2Oc2cc4c(cc21)CCCN4)=NCCC3	5.8	0.55	Ratio Ki (Cyanidioschyzon merolae [3]): 120; Activity (Cyanidioschyzon merolae [4]): 30%; Ratio (Cyanidioschyzon merolae [5]): 5
O=C(OCc1cccc([N+](=O)[O-])c1)c1ccccc1C1=c2cc3c(cc2Oc2cc4c(cc21)CCCN4)=NCCC3	12	0.55	
COc1cc(COC(=O)c2ccccc2C2=c3cc4c(cc3Oc3cc5c(cc32)CCCN5)=NCCC4)cc(OC)c1	31	0.31	
COc1ccc(COC(=O)c2ccccc2C2=c3cc4c(cc3Oc3cc5c(cc32)CCCN5)=NCCC4)cc1	9.1	0.73	
Cc1cccc(COC(=O)c2ccccc2C2=c3cc4c(cc3Oc3cc5c(cc32)CCCN5)=NCCC4)c1	8.4	0.56	
CCCCOC(=O)c1ccccc1-c1c2cc(C)c(=[N+]3CCCC3)cc-2oc2cc(N3CCCC3)c(C)cc12	110	1.1	
O=C(OCc1ccccc1)c1ccccc1C1=c2cc3c(cc2Oc2cc4c(cc21)CCCN4)=NCCC3	8.9	0.81	
CC/N=c1/cc2oc3cc(NCC)c(C)cc3c(-c3ccccc3C(=O)OCC)c-2cc1C	690	2.9	Activity (Saccharomyces cerevisiae [6]): Active; Activity (Saccharomyces cerevisiae [7]): inactive
O=C(OCCc1ccccc1)c1ccccc1C1=c2cc3c(cc2Oc2cc4c(cc21)CCCN4)=NCCC3	8.1	1.4	
COc1ccccc1COC(=O)c1ccccc1C1=c2cc3c(cc2Oc2cc4c(cc21)CCCN4)=NCCC3	8.2	0.5	
COc1cccc(COC(=O)c2ccccc2C2=c3cc4c(cc3Oc3cc5c(cc32)CCCN5)=NCCC4)c1	8.2	0.58	
O=C(OCc1cc(C(F)(F)F)cc(C(F)(F)F)c1)c1ccccc1C1=c2cc3c(cc2Oc2cc4c(cc21)CCCN4)=NCCC3	6.3	2.3	
CCCCOC(=O)c1ccccc1C1=c2cc3c(cc2Oc2cc4c(cc21)CCCN4)=NCCC3	14	1.7	
CCCC/N=c1/cc2oc3cc(NCCCC)c(C)cc3c(-c3ccccc3C(=O)OCCCC)c-2cc1C	160	3.2	
CN(C)c1cccc(COC(=O)c2ccccc2C2=c3cc4c(cc3Oc3cc5c(cc32)CCCN5)=NCCC4)c1	10	0.52	
O=C(OCc1cccc(C(F)(F)F)c1)c1ccccc1C1=c2cc3c(cc2Oc2cc4c(cc21)CCCN4)=NCCC3	18	0.44	

Reference: ChEMBL document CHEMBL5357076, “Structure-ATPase Activity Relationship of Rhodamine Derivatives as Potent Inhibitors of P-Glycoprotein CmABCB1” (ACS Med Chem Lett, 2024)
